In the library only some 3% were active in any assay of this set; here they are far more common.
MPTP block – mitochondrial permeability transition pore inhibitors, primary screen, biochemical, isolated mouse mitochondria, absorbance. Ca2+ swelling absorbance, 30 min. inhibition, % at 10 µM. 360,000 tested, 1.4% active;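 active means inhibition of 50% or more, scaled per plate between neutral and stimulator controls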;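 further: 0% = DMSO wells given calcium and 100% = 1 mM EGTA wells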
MIN6 prolif-1 – inducers of MIN6 beta-cell proliferation, primary screen, ATP luminescence, uHTS; MIN6 cells proliferation, ATPlite luminescence, 48 h; cells starved in 0.2% serum; 100% = growth in 10% serum; AID 2380, 2010; proliferation, % at 10 µM; 330,000 tested, 0.29% active;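 active means compounds whose signal lies at least 3.5 SD above the mean of all wells on their plate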;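 further: 0% = DMSO-treated cells in low-serum medium and 100% = 10% serum control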
Granule exo inh – LAMP-1 surface exposure blockers, TALL-104 cells – cell-based, flow cytometry, MLPCN library, primary screen | inhibition, % at 10 µM | TALL-104 LAMP-1 surface exposure; cells stimulated with thapsigargin and PMA | 360,000 tested, 0.66% active;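 active means inhibition above about 55%, limit read from the data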
iPSC survival up – enhancers of single-cell hiPSC survival, primary screen, ATPlite luminescence | survival enhancement, % at 20 µM | 100% = ROCK inhibitor wells, 0% = DMSO | AID 602274, 2012 | 360,000 tested, 0.044% active; in the data active means survival enhancement above about 18%;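 further: cells exposed to compounds for 16 hours before the ATP read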
Apaf-1 inh – inhibitors of human Apaf-1 apoptosome, primary screen, biochemical, DEVD-Rh110 fluorescence, uHTS. Apoptotic protease-activating factor 1 (Homo sapiens), O14727. reconstituted apoptosome caspase-3 activity. inhibition, % at 20 µM. 330,000 tested, 0.71% active; active means inhibition of at least 40% at 20 µM;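 further: plate controls were DMSO wells for no effect and DEVD-CHO caspase inhibitor wells for full effect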
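detection = Rh110 fluorescence intensity | test system = biochemical Apaf-1 apoptosome reconstitution | also added = cytochrome c and DEVD-Rh110 substrate | schedule = 30 min plus 50 min, RT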
UBC13 inh – UBC13 polyubiquitin chain formation inhibitors, primary screen, biochemical, TR-FRET, uHTS; AID 485273, 2010; 330,000 tested, 0.47% active; Ubiquitin-conjugating enzyme E2 N (Homo sapiens), P61088; inhibition, % at 20 µM; in the data active means inhibition above about 45%, passing the limit was not always enough
Target sequence (P61088 whole entry, looked up): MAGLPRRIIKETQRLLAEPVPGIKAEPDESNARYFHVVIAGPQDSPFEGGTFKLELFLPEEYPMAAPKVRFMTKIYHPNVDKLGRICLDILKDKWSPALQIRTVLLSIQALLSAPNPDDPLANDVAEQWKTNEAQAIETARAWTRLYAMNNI
MIN6 prolif-2 – inducers of beta-cell proliferation in MIN6, confirmation, MIN6 cells, mouse; shares compounds with MIN6 prolif-1; ATPlite luminescence, 48 h; cells kept in 0.2% serum; scaled between 0.2% and 10% serum; proliferation increase, % at 50 µM; 920 tested, under 10 active;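 active means proliferation increase above 40% at any of the four tested concentrations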
The depositor's hits bear a star; u = inconclusive; x = not tested or not shown.

SMILES	MPTP block	MIN6 prolif-1	Granule exo inh	iPSC survival up	Apaf-1 inh	UBC13 inh	others
O=C(Nc1ccc(C(=O)O)cc1)Oc1ccc(N(CCCl)CCCl)cc1	-0.1	x	-7.7	0.0	x	x
O=C1c2ccccc2-n2nnc(-c3ccccc3)c2C2c3cc(Br)ccc3CCN12 (stereo not drawn)	0.8	x	-2.1	0.1	x	x
NC(Cc1cc(O)c(O)cc1O)C(=O)O (stereo not drawn)	x	-3.0	x	x	84.1*	u
COc1cc2c(cc1OC)-c1c(OC)c(OC)cc3c1C(C2)N(C)CC3 (stereo not drawn)	0.9	-5.8	6.8	-0.1	95.1*	-129.4
COc1ccccc1-c1cc(NC(C)=O)c2ncc(-c3ccccc3)n2c1	0.5	x	54.0	5.4	x	x
C=C(C=O)CC1CC(O)[C@]2(C)OC3CC4OC5C[C@]6(C)O[C@]7(C)CCC8OC9C[C@]%10(C)OC%11C(C)=CC(=O)OC%11CC%10OC9C[C@@H](C)C8OC7CC6O[C@]5(C)CC5OC5C4OC3CC2O1 (stereo partly drawn)	-1.1	-8.1	-12.6	39.9*	23.0	-0.5
CC(=O)c1ccc(OC(NC(=O)c2ccco2)C(Cl)(Cl)Cl)cc1 (stereo not drawn)	0.4	7.2*	1.5	-1.5	-10.4	-2.8	MIN6 prolif-2=-0.7
COc1ccc(CN2C(=O)C(CC(=O)NCc3ccco3)CC(C(=O)N(C)C)=C2C)cc1 (stereo not drawn)	-1.3	x	4.7	-1.8	x	x
C[C@H]1COc2cc(N3CCN(C)CC3)ccc2S(=O)(=O)N1	-1.0	x	-4.3	-0.4	x	x
Nc1c(C(=O)NCc2ccco2)c2nc3ccccc3nc2n1CCN1CCOCC1	1.6	0.8	-0.7	-2.5	44.2*	-14.4
COC(=O)C1=C(c2ccc(C(C)=O)cc2)C[C@@H]2CC[C@H]1N2C(=O)NCc1ccc2c(c1)OCO2	2.0	1.3	2.2	-1.8	9.5	6.8
CN1CCN(c2nc3ccccc3o2)CC1	1.8	7.3*	-1.4	0.3	-23.9	7.3	MIN6 prolif-2=-1.6
O=C(NCP(=O)(Oc1ccccc1)Oc1ccccc1)OCc1ccccc1	0.5	x	5.2	0.3	x	x
O=C(c1ccc(C(F)(F)F)cc1)C1CCCN(Cc2ccc(CO)o2)C1 (stereo not drawn)	0.7	-2.4	2.1	-0.9	-18.9	3.7
O=S(=O)(c1ccccc1)C1CN1c1c(F)c(F)c(F)c(F)c1F (stereo not drawn)	1.3	x	-6.8	-0.4	x	x
CC/C(=N\NC(=O)c1ccccc1)c1c(O)n(C2CCCCC2)c(=O)[nH]c1=O	2.4	11.6*	14.7	0.6	-1.9	-16.7	MIN6 prolif-2=-4.7
O=C1C=Cc2ccccc2C1=O	x	-7.7	x	x	61.8*	-42.6
COc1ccc(-c2cc(=O)c3c(OC)c(OC)c(OC)cc3o2)cc1	-0.8	9.3*	-1.4	1.2	-5.8	-6.8	MIN6 prolif-2=-2.0
COC(=O)[C@@]1(Sc2ccc(C)cc2)CC(=O)N(P(=O)(OC)OC)[C@@H]1c1ccccc1	0.3	x	-5.2	0.2	x	x
COc1cc(/C=C(/C)[N+](=O)[O-])ccc1OCc1ccccc1Cl	13.4	-5.9	84.7*	-2.6	6.4	-8.8
CC(C)[C@H]1C(=O)N2CCC[C@H]2[C@]2(O)O[C@](NC(=O)[C@@H]3C=C4c5cccc6[nH]cc(c56)C[C@H]4N(C)C3)(C(C)C)C(=O)N12	-1.0	-6.2	0.3	0.1	94.8*	-36.4
COc1ccc2c(c1)CC1(CN2C)C(=O)NC(=O)N(CCc2ccccc2)C1=O (stereo not drawn)	1.8	-2.4	0.2	1.0	17.8	-18.6
O=c1c2ccccc2nc(-c2cccs2)n1-c1ccccc1	-5.2	-1.3	-5.5	2.9	13.7	5.5
CC(C)C[C@H]1C(=O)N2CCCC2[C@]2(O)O[C@](NC(=O)[C@@H]3C=C4c5cccc6[nH]cc(c56)CC4N(C)C3)(C(C)C)C(=O)N12 (stereo partly drawn)	1.3	-7.7	2.0	-0.6	86.8*	-86.5
COC(=O)C1=C(c2ccc(Cl)c(C(F)(F)F)c2)C[C@@H]2CC[C@H]1N2C(=O)NCc1ccc2c(c1)OCO2	0.3	-6.5	76.1*	3.9	10.1	-1.0
SMILES	MPTP block	MIN6 prolif-1	Granule exo inh	iPSC survival up	Apaf-1 inh	UBC13 inh	others
COc1ccc(CCNCc2cccc(C(F)(F)F)c2)cc1OC	2.8	-0.9	-0.9	0.1	-3.0	7.6
NS(=O)(=O)c1ccc(N=Cc2c(O)n(-c3ccccc3)c(=O)[nH]c2=O)cc1	-0.9	8.2*	-1.2	1.3	-5.4	-1.6	MIN6 prolif-2=2.8
O=C1NC(=O)C(=Cc2ccc(Cl)cc2)C(=O)N1	-1.8	x	-5.1	2.9	x	x
C[CH2][Hg][S]c1ccccc1C(=O)O	1.8	-8.2	69.3*	-2.7	21.1	-19.2
O=P(O)(O)CN1CCNCCN(CP(=O)(O)O)CCNCC1	-0.3	x	-5.3	0.3	x	x
Cc1ccc(-n2c(O)c(C=Nc3ccc(S(N)(=O)=O)cc3)c(=O)[nH]c2=O)cc1	-1.1	-3.9	-4.8	2.0	0.0	6.6
COc1ccc(-n2nnnc2C(CCc2ccccc2)N2CCC(n3c(=O)[nH]c4ccccc43)CC2)cc1 (stereo not drawn)	-0.6	x	44.7	2.4	x	x
COc1cccc(-n2c(/C=C/c3ccccn3)nc3ccccc3c2=O)c1	-0.5	8.5*	-2.6	-0.6	8.2	-13.9	MIN6 prolif-2=-6.2
O=C1C2CC(CN3CCCCC23)C2CCCCN12 (stereo not drawn)	-2.0	x	9.8	-0.7	x	x
COc1cc(C=C2C(=O)NC(=O)NC2=O)ccc1OCc1ccc([N+](=O)[O-])cc1	-0.9	x	-3.2	-1.0	x	x
CN1C(=O)/C(=C/c2cccn2-c2ccc3ccccc3c2)C(=O)NC1=S	4.4	-4.5	98.5*	3.7	5.1	-27.8
O=C1NC(=O)N(CCc2ccc(F)cc2)C(=O)/C1=C/c1cccs1	-2.3	0.3	79.9*	0.4	15.0	-21.7
C=CCn1c(O)c(C(CC)=NCc2ccco2)c(=O)[nH]c1=O	1.5	6.2*	1.2	0.1	-21.1	3.5	MIN6 prolif-2=0.5
